From ChEMBL document CHEMBL5647697, “Akt inhibition synergizes with polycomb repressive complex 2 inhibition in the treatment of multiple myeloma” (2019)
Active and inactive are the calls of the source. The calls are words filed in the database; no cut-off is given here.

How the values were obtained:
NCI-H929 [1] = assay: Downregulation of phospho-Rb protein expression in human NCI-H929 cells incubated at 0.3 to 3 micromol/L for 48 hrs by Western blot analysis; format: functional, cell-based; details: dose 0.3-3 µmol/L
Procedure, shortened: (§1)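 MM.1S and H929 cells given TAS-117 at the indicated doses for 48 h. Protein levels assessed by immunoblot.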

OPM-2 [2] = assay: Synergistic activity against human OPM-2 cells assessed as combination index preincubated in presence of 5 uM UNC1999 for 72 hrs followed by compound addition at 1.25 uM incubated for 48 hrs by MTT assay; format: functional
MM1.S [3] = assay: Synergistic activity against human MM.1S cells assessed as combination index […] at 0.125 uM incubated for 48 hrs by […]; format: functional
Procedure, shortened: (§2)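 Cells were exposed to the EZH2/EZH1 inhibitor (UNC1999 or GSK126) for 72 h in total, with the Akt inhibitor added for the last 48 h. Viability was read by MTS assay relative to untreated control cells, in triplicate. The combination index for each dose pair came from isobologram analysis.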

NCI-H929 [4] = assay: Induction of apoptosis in human NCI-H929 cells assessed as necrotic cells preincubated in presence of 5 micromol/L UNC1999 for 48 hrs followed by compound addition at 2 micromol/L incubated for 12 hrs by annexin V/PI staining based flow cytometry (reference value: 2.61%); format: functional; details: dose 2 µmol/L, at 2 µM
MM1.S [5] = assay: Synergistic activity against human MM.1S cells assessed as combination index […] in presence of 2.5 uM GSK126 […] at 0.5 uM incubated for 48 hrs by MTT assay; format: functional; procedure, shortened: as §2
MM1.S [6] = assay: Induction of apoptosis in human MM1.S cells assessed as early apoptotic cells at 2 micromol/L incubated for 12 hrs by annexin V/PI staining based flow cytometry (reference value: 8.03%); format: functional; details: dose 2 µmol/L, at 2 µM
MM1.S [7] = assay: Synergistic activity against human MM.1S cells assessed as combination index […] at 0.5 uM incubated for 48 hrs by MTT assay; format: functional; procedure, shortened: as §2
OPM-2/BTZ [8] = assay: Synergistic activity against human OPM-2/BTZ cells assessed as combination index preincubated in presence of 1.25 uM UNC1999 for 72 hrs followed by compound addition at 2 uM incubated for 48 hrs by MTT assay; format: functional
MM1.S [9] = assay: Downregulation of E2F1 mRNA expression in human MM1.S cells incubated at 0.3 to 3 micromol/L for 24 hrs by qRT-PCR analysis; format: functional, cell-based; details: dose 0.3-3 µmol/L
Procedure, shortened: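 MM.1S and H929 cells given TAS-117 at the indicated doses for 24 h. mRNA measured by RT-qPCR, fold change after normalization to GAPDH; SD of triplicates; significance versus untreated control.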

NCI-H929 [10] = assay: Upregulation of EZH1 protein expression in human NCI-H929 cells at 0.03 to 3 micromol/L after 48 hrs by Western blot analysis; format: functional, cell-based; details: dose 0.03-3 µmol/L
Procedure, shortened: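 MM.1S and H929 cells were treated with graded TAS-117 for 48 h. EZH1 was detected by immunoblot and quantified relative to the GAPDH loading control.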

OPM-2 [11] = assay: Synergistic activity against human OPM-2 cells assessed as combination index preincubated in presence of 2.5 uM GSK126 for 72 hrs followed by compound addition at 1.25 uM incubated for 48 hrs by MTT assay; format: functional
NCI-H929 [12] = assay: (§3) Synergistic activity against human NCI-H929 cells assessed as combination index […] at 0.25 uM incubated for 48 hrs by […]; format: functional; procedure, shortened: as §2
OPM-2/BTZ [13] = assay: Synergistic activity against human OPM-2/BTZ cells assessed as combination index preincubated in presence of 1.25 uM GSK126 for 72 hrs followed by compound addition at 2 uM incubated for 48 hrs by MTT assay; format: functional
OPM-2 [14] = assay: Synergistic activity against human OPM-2 cells assessed as combination index preincubated in presence of 5 uM GSK126 for 72 hrs followed by compound addition at 2.5 uM incubated for 48 hrs by MTT assay; format: functional
MM1.S [15] = assay: Downregulation of CDK2 protein expression in human MM1.S cells incubated at 0.3 to 3 micromol/L for 48 hrs by Western blot analysis; format: functional, cell-based; details: dose 0.3-3 µmol/L; procedure, shortened: as §1
NCI-H929 [16] = assay: Upregulation of EZH1 mRNA expression in human NCI-H929 cells at 0.03 to 3 micromo/L at 6 to 48 hrs by qRT-PCR analysis; format: functional, cell-based; details: dose 0.03-3 µmol/L, time 6-48 hrs
Procedure, shortened: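 EZH1 mRNA was measured by qRT-PCR in MM.1S and H929 cells. Dose series: cells were treated with graded TAS-117 for 24 h. Time course: cells were treated with 3 μmol/L for the indicated times. Fold change is after GAPDH normalization, relative to the untreated control. Data are SD of triplicates.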

NCI-H929 [17] = assay: Induction of apoptosis in human NCI-H929 cells assessed as viable cells preincubated in presence of 5 micromol/L UNC1999 for 48 hrs followed by compound addition at 2 micromol/L incubated for 12 hrs by annexin V/PI staining based flow cytometry (reference value: 95.6%); format: functional; details: dose 2 µmol/L, at 2 µM
OPM-2 [18] = assay: Synergistic activity against human OPM-2 cells assessed as combination index preincubated in presence of 2.5 uM UNC1999 for 72 hrs followed by compound addition at 5 uM incubated for 48 hrs by MTT assay; format: functional
NCI-H929 [19] = assay: Induction of apoptosis in human NCI-H929 cells assessed as late apoptotic cells at 2 micromol/L incubated for 12 hrs by annexin V/PI staining based flow cytometry (reference value: […]%); format: functional; details: dose 2 µmol/L
NCI-H929 [20] = assay: Upregulation of CDKN1B mRNA expression in human NCI-H929 cells at 1 micromol/L after 24 hrs by qRT-PCR analysis; format: functional, cell-based; details: dose 1.0 µmol/L
Procedure, shortened: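 Cells were exposed to 1 μmol/L TAS-117 for 24 h. mRNA of FOXO3, FOXO4, BIM and CDKN1B was measured by qRT-PCR in H929 cells. Fold change is relative to the untreated control after normalization to GAPDH. Data are SD of triplicates.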

MM1.S [21] = assay: Synergistic activity against human MM.1S cells assessed as combination index […] in presence of 1.25 uM UNC1999 […] at 0.25 uM incubated for 48 hrs by MTT assay; format: functional; procedure, shortened: as §2
OPM-2/BTZ [22] = assay: Synergistic activity against human OPM-2/BTZ cells assessed as combination index preincubated in presence of 1.25 uM GSK126 for 72 hrs followed by compound addition at 0.5 uM incubated for 48 hrs by MTT assay; format: functional
NCI-H929 [23] = assay: as §3; format: functional; procedure, shortened: as §2; remark: listed apart in the source
OPM-2/BTZ [24] = assay: Upregulation of p27 protein expression in human OPM-2/BTZ cells incubated at 0.3 to 3 micromol/L for 48 hrs by Western blot analysis; format: functional, cell-based; details: dose 0.3-3 µmol/L
NCI-H929 [25] = assay: Induction of apoptosis in human NCI-H929 cells assessed as early apoptotic cells at 5 micromol/L incubated for 48 hrs by annexin V/PI staining based flow cytometry (reference value: 0.37%); format: functional; details: dose 5 µmol/L, at 5 µM
NCI-H929 [26] = assay: Downregulation of EZH2 protein expression in human NCI-H929 cells at 0.3 to 5 micromol/L for 6 to 48 hrs by Western blot analysis; format: functional, cell-based; details: dose 0.3-5 µmol/L, time 6-48 hrs
Procedure, shortened: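 MM.1S and H929 cells exposed to TAS-117 at the indicated doses for 48 h, or to 5 μmol/L for the indicated times. Immunoblot with GAPDH, Akt and H3 as loading controls; EZH2 quantified relative to GAPDH.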

MM1.S [27] = assay: Synergistic activity against human MM.1S cells assessed as combination index […] compound addition at 0.125 uM incubated for 48 hrs by […]; format: functional; procedure, shortened: as §2

Q: What does the source list for `C[C@]1(O)C[C@@](N)(c2ccc(-c3nc4n(c3-c3ccccc3)COc3ccncc3-4)cc2)C1` [PIFUSERTIB]?
A: Activity (NCI-H929 [1]): Active; CI (OPM-2 [2]): 5.25; CI (MM1.S [3]): 0.532; Activity (NCI-H929 [4]): 2.15%; CI (MM1.S [5]): 0.619; Activity (MM1.S [6]): 9.49%; CI (MM1.S [7]): 1.03; CI (OPM-2/BTZ [8]): 0.395; Activity (MM1.S [9]): Active; Activity (NCI-H929 [10]): Active; CI (OPM-2 [11]): 1.462; CI (NCI-H929 [12]): 0.778; CI (OPM-2/BTZ [13]): 0.203; CI (OPM-2 [14]): 2.74; Activity (MM1.S [15]): Active; Activity (NCI-H929 [16]): Dose-Dependent Effect; Activity (NCI-H929 [17]): 70.4%; CI (OPM-2 [18]): 3.1; Activity (NCI-H929 [19]): 3.42%; Activity (NCI-H929 [20]): Active; CI (MM1.S [21]): 0.251; CI (OPM-2/BTZ [22]): 0.624; CI (NCI-H929 [23]): 0.712; Activity (OPM-2/BTZ [24]): Active; Activity (NCI-H929 [25]): 9.69%; Activity (NCI-H929 [26]): Active; CI (MM1.S [27]): 0.751
